Data on five molecules can be found in ChEMBL document CHEMBL3822431, “Hydroxychalcone inhibitors of Streptococcus mutans glucosyl transferases and biofilms as potential anticaries agents” (Bioorg Med Chem Lett, 2016).

The IC50 is the concentration needed to halve the response being measured. Lower therefore signals greater potency.

Test [1] addresses T1, Glucosyltransferase-I (Streptococcus mutans serotype c (strain ATCC 700610 / UA159)) (UniProt P08987).
T1 sequence (whole entry): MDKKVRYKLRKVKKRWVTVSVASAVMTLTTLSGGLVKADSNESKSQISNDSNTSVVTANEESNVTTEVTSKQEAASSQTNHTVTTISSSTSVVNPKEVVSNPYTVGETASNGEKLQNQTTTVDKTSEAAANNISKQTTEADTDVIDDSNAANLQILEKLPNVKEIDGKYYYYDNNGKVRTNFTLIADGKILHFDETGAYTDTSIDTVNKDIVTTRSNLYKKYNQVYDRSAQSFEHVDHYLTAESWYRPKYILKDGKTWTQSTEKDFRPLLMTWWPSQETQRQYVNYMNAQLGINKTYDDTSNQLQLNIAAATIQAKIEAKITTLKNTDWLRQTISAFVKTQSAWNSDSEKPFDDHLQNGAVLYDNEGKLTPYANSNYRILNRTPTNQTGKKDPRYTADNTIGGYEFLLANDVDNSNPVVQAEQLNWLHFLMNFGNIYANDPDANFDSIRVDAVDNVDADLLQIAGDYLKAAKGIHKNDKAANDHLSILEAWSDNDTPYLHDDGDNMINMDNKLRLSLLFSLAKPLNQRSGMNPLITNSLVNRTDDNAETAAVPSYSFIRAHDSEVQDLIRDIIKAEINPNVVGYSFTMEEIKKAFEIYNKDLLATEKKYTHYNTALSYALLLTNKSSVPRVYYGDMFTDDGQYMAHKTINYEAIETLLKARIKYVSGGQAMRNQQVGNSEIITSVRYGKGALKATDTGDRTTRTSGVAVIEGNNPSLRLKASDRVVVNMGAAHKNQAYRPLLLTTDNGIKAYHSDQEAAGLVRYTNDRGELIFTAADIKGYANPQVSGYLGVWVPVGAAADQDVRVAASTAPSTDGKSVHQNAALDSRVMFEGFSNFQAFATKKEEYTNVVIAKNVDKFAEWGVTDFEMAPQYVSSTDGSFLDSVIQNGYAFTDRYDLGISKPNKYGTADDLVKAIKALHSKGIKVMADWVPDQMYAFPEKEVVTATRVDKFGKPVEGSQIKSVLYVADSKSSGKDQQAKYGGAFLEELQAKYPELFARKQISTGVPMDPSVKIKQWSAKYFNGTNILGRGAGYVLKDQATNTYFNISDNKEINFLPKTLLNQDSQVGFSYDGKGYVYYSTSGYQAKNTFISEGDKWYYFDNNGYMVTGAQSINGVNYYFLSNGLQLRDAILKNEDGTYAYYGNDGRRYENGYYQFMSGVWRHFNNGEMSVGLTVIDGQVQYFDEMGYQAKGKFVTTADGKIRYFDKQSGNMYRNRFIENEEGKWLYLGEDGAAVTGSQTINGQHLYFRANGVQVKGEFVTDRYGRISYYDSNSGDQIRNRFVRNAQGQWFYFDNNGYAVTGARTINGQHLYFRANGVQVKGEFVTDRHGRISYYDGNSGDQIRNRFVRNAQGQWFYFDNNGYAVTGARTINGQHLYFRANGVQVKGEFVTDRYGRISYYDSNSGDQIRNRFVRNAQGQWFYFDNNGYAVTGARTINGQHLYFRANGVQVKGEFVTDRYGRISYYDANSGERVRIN
The test is described as follows: Inhibition of Wild-type Streptococcus mutans UA159 glucosyltransferase B at 50 uM by coomassie blue staining based SDS-PAGE method. Put shortly:
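Compound (50 µM) added to overnight S. mutans UA159 wild-type cultures; Gtfs collected and concentrated from supernatants, run on SDS-PAGE in duplicate; one gel Coomassie blue stained for protein levels.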

In a further test the test system is Streptococcus mutans. Put plainly: Inhibition of biofilm formation of Streptococcus mutans UA159 after 16 hrs by crystal violet staining based serial dilution method. The note with it: Streptococcus mutans, UA159, 16 h. It counts as functional, organism-based. In a few lines: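 S. mutans UA159 co-incubated with compound at various concentrations; biofilm quantified by crystal violet protocol, read at OD562.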

The source made the active and inactive calls. The rule behind the calls is not given here.

On to `O=C(/C=C\c1ccc(O)cc1O)c1cccc(O)c1`, for which the inhibition result in test [1] was “Active”. The same molecule displayed an IC50 in the test on Streptococcus mutans of 44 µM.
For the molecule `O=C(/C=C/c1cc(O)c(O)cc1O)c1ccccc1O` (stereo in doubt; 18c), the inhibition entry in test [1] was “Active”.
`O=C(/C=C/c1ccc(O)cc1O)c1ccc(O)cc1`: in test [1], the inhibition entry was “Active”. The IC50 in the test on Streptococcus mutans came out at 162 µM.
Regarding `O=C(/C=C\c1ccc(O)cc1O)c1ccc(O)cc1`, the inhibition entry in test [1] was “Active”. The midpoint of inhibition with Streptococcus mutans, the IC50, lay at 77 µM.
For the molecule `O=C(/C=C/c1ccc(O)cc1O)c1cccc(O)c1` (stereo in doubt; 9a), in test [1], the inhibition entry is “Active”.
